# Results from paper PMC2229513 (The Journal of General Physiology, 2001).
# Substitutions are numbered along the chain they refer to. Read-outs that look alike come from different tables or passages of the source.
# Experiments:
# [1] = biological target: T1, ENaC wt (Rattus norvegicus, UniProt P37089+P37090+P37091); test: Effect of extracellular MTSEA on INa; type: cell-based; details: 2-min extracellular application of 2.5 mM MTSEA
# T1 sequence (P37089 1-698): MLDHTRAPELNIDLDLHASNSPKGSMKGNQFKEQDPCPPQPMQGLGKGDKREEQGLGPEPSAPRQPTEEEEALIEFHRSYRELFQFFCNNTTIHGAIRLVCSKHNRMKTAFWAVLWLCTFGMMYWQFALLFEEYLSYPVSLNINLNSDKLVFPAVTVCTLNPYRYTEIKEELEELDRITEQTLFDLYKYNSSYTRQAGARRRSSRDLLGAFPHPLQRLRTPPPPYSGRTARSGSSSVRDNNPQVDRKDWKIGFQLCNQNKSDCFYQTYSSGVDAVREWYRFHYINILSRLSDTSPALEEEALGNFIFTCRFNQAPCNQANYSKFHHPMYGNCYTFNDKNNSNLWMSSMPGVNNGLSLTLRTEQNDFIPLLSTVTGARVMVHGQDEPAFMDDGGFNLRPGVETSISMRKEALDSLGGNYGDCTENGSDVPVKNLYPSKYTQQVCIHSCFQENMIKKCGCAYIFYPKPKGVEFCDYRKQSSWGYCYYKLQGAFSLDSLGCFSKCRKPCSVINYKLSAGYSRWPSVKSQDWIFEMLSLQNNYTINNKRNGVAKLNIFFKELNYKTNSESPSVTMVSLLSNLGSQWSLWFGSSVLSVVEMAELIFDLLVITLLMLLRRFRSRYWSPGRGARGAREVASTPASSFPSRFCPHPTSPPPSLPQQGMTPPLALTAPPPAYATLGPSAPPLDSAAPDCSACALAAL
# T1 sequence (P37090 1-638): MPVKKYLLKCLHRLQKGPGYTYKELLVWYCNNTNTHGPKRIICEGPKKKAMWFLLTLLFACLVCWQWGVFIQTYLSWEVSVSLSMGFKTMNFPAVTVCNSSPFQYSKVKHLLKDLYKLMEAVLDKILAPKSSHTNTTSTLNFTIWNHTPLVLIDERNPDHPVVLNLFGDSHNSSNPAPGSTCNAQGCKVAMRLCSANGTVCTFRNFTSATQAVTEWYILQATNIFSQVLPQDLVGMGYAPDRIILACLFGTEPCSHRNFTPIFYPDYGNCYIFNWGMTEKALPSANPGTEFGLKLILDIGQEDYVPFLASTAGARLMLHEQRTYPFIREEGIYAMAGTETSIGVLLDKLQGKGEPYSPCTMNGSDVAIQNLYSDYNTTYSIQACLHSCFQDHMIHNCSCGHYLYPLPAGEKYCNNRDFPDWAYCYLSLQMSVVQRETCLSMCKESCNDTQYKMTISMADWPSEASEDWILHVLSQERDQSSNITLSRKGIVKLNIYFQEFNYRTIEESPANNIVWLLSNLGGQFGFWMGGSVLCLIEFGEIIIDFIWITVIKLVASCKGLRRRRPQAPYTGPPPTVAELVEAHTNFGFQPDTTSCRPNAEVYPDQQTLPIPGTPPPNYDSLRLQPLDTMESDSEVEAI
# T1 sequence (P37091 1-650): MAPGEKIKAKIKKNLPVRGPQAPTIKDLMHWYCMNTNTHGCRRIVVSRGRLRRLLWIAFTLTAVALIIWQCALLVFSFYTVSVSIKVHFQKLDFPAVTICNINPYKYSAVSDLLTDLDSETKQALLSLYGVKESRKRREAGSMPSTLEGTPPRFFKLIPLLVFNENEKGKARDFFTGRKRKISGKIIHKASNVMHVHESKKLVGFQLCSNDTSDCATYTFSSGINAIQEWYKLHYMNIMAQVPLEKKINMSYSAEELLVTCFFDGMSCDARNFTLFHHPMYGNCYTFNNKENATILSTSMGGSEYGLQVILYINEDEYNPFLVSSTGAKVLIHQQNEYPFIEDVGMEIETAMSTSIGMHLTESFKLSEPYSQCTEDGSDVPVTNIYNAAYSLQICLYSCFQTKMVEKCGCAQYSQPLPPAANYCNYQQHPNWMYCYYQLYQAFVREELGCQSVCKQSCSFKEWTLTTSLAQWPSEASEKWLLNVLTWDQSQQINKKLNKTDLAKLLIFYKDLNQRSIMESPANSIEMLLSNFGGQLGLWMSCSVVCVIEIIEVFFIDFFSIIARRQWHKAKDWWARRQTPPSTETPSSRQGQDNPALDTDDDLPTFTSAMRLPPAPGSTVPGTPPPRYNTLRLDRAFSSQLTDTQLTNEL
# How it was run: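 Two-electrode voltage clamp was run on Xenopus oocytes 16–48 h after injecting rat αβγ ENaC cRNAs (100 nl, 100 ng/μl total). INa was the current sensitive to 100 μM amiloride. Aqueous MTSEA stock was made fresh, kept on ice and diluted into bath immediately before use.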
# [2] = biological target: T2, αS589N ENaC mutant (Rattus norvegicus, UniProt P37089+P37090+P37091, S589N); type: cell-based
# T2 sequence (P37089 1-698 S589N): T1 sequence (P37089 1-698) with S589N
# T2 sequence (P37090 1-638): T1 sequence (P37090 1-638)
# T2 sequence (P37091 1-650): T1 sequence (P37091 1-650)
# How it was run: (§1)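 Stage V–VI Xenopus oocytes were pressure-injected with 100 nl of equal amounts of rat α, β and γ ENaC cRNAs (mutations in α only), 100 ng/μl total. Two-electrode voltage clamp was done 16–48 h post-injection. For other permeant cations, Na+ was replaced at the same concentration.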
# [3] = biological target: T1, ENaC wt; type: cell-based
# How it was run: as §1
# [4] = biological target: T3, αS589H ENaC mutant (Rattus norvegicus, UniProt P37089+P37090+P37091, S589H); type: cell-based
# T3 sequence (P37089 1-698 S589H): T1 sequence (P37089 1-698) with S589H
# T3 sequence (P37090 1-638): T1 sequence (P37090 1-638)
# T3 sequence (P37091 1-650): T1 sequence (P37091 1-650)
# How it was run: as §1
# [5] = tested on: wt and mutant (αS589) ENaC channels; test: Block of ionic currents by 100 μM amiloride; type: cell-based, rat
# How it was run: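 Oocytes were co-injected with rat αβγ ENaC cRNAs (100 nl, 100 ng/μl total, equal amounts of each subunit) and recorded by two-electrode voltage clamp 16–48 h later. Amiloride-sensitive current was taken as the difference between currents with and without 100 μM amiloride in the bath.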
# [6] = tested on: ENaC mutants of α (S583), β (G525) or γ subunit (G537); details: mutations of α S583, β G525 or γ G537; ref Schild et al. 1997; cited from earlier work
# [7] = biological target: T4, αS589D ENaC mutant (Rattus norvegicus, UniProt P37089+P37090+P37091, S589D); type: cell-based
# T4 sequence (P37089 1-698 S589D): T1 sequence (P37089 1-698) with S589D
# T4 sequence (P37090 1-638): T1 sequence (P37090 1-638)
# T4 sequence (P37091 1-650): T1 sequence (P37091 1-650)
# How it was run: as §1
# [8] = biological target: T5, αE598A ENaC mutant (Rattus norvegicus, UniProt P37089+P37090+P37091, E598A); test: Amiloride block of αE598A mutant; type: cell-based
# T5 sequence (P37089 1-698 E598A): T1 sequence (P37089 1-698) with E598A
# T5 sequence (P37090 1-638): T1 sequence (P37090 1-638)
# T5 sequence (P37091 1-650): T1 sequence (P37091 1-650)
ratio of INa after MTSEA application relative to the initial INa [1],"IC50 ([2]; IC50 for amiloride block of the NH4+ current, NH4+ current, n = 6–7) [nM]","IC50 ([2]; IC50 for amiloride block, Na+ as the main extracellular cation, n = 6–16) [nM]",IC50 [3] [nM],IC50 [4] [nM],increase of the IC50 for amiloride block (factor vs wt) ([4]; αS589H relative to ENaC wt),IC50 [7] [nM],amiloride block compared with wt [8],Compound,block of ionic currents [5],decrease of channel affinity for amiloride [6]
0.77 ± 0.33,,,,,,,,"CS(=O)(=O)SCCN [MTSEA, aminoethyl methanethiosulfate]",,
,190 ± 60,440 ± 50,180 ± 80,2800 ± 650,16,100 ± 20,not different from wt,N=C(N)NC(=O)c1nc(Cl)c(N)nc1N [amiloride],completely blocked,two to three orders of magnitude
